Experimental data published in ChEMBL document CHEMBL1157328, “Linear sesquiterpene lactones from Anthemis auriculata and their antibacterial activity” (2006).
Values after ≈ are worked out from the molar mass of the structure shown.

Columns and labels:
[1] = test system: Pseudomonas tolaasii; test: Antibacterial activity against Pseudomonas tolaasii after 48 hrs by serial dilution technique; type: functional
Method in brief: (§1)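 Broth microdilution MIC in 96-well plates. Compounds dissolved at 10 mg/mL in DMSO, diluted in nutrient medium to 1000 μg/mL, tested at final […] in serial dilution. Bacteria grown overnight at 37 °C in TSB (~10^9 cells/mL), adjusted with sterile saline to ~1.0×10^5 per well. Plates incubated 48 h at 37 °C.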

[2] = test system: Micrococcus luteus; test: Antibacterial activity against Sarcina lutea ATCC 9341 after 48 hrs by serial dilution technique; type: functional; settings: ATCC 9341, 48 h; method in brief: as §1
[3] = test system: Salmonella enteritidis; test: Antibacterial activity against Salmonella enteritidis ATCC 13076 after 48 hrs by serial dilution technique; type: functional, Salmonella enterica subsp. enterica serovar Enteritidis; settings: Salmonella enterica, ATCC 13076, 48 h; method in brief: as §1
[4] = test system: Escherichia coli; test: Antibacterial activity against Escherichia coli ATCC 35218 after 48 hrs by serial dilution technique; type: functional; settings: ATCC 35218, 48 h; method in brief: as §1
[5] = test system: Pseudomonas aeruginosa; test: Antibacterial activity against Pseudomonas aeruginosa isolate after 48 hrs by serial dilution technique; type: functional; method in brief: as §1
[6] = test system: Staphylococcus aureus; test: Antibacterial activity against Staphylococcus aureus ATCC 6538 after 48 hrs by serial dilution technique; type: functional; settings: ATCC 6538, 48 h; method in brief: as §1
[7] = test system: Agrobacterium tumefaciens; test: Antibacterial activity against Agrobacterium tumefaciens A281 after 48 hrs by serial dilution technique; type: functional; settings: A281, 48 h; method in brief: as §1
[8] = test system: Bacillus cereus; test: Antibacterial activity against Bacillus cereus isolate after 48 hrs by serial dilution technique; type: functional; method in brief: as §1
[9] = test system: Micrococcus luteus; test: Antibacterial activity against Micrococcus luteus isolate after 48 hrs by serial dilution technique; type: functional; method in brief: as §1
[10] = test system: Candida albicans; test: Antifungal activity against Candida albicans isolate after 72 hrs by serial dilution technique; type: functional
Method in brief: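 Candida albicans clinical isolate kept on Sabouraud agar at +4 °C, subcultured monthly. Compounds dissolved at 10 mg/mL in DMSO, diluted in medium to 1000 μg/mL, tested at final […] by serial microdilution in 96-well plates. Inoculum adjusted with saline to ~1.0×10^5 per well. Incubated 72 h at 28 °C. MIC recorded.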

[11] = test system: Proteus mirabilis; test: Antibacterial activity against Proteus mirabilis isolate after 48 hrs by serial dilution technique; type: functional; method in brief: as §1

SMILES	MIC [1] [µM]	MIC [2] [µM]	MIC [3] [µM]	MIC [4] [µM]	MIC [5] [µM]	MIC [6] [µM]	MIC [7] [µM]	MIC [8] [µM]	MIC [9] [µM]	MIC [10] [µM]	MIC [11] [µM]
C=C1C(=O)OC[C@H]1[C@@H](O)/C=C(\C)CC(=O)C=C(C)C	189 (≈ 50 µg/mL)	47 (≈ 12.4 µg/mL)	189 (≈ 50 µg/mL)	189 (≈ 50 µg/mL)	189 (≈ 50 µg/mL)	47 (≈ 12.4 µg/mL)	94.7 (≈ 25 µg/mL)	94.7 (≈ 25 µg/mL)	94.7 (≈ 25 µg/mL)	189 (≈ 50 µg/mL)	189 (≈ 50 µg/mL)
C=C1C(=O)OC[C@H]1[C@H](/C=C(\C)CC(=O)C=C(C)C)OC(C)=O	163 (≈ 50.1 µg/mL)	40.8 (≈ 12.5 µg/mL)	163 (≈ 50.1 µg/mL)	81.7 (≈ 25 µg/mL)	163 (≈ 50.1 µg/mL)	81.7 (≈ 25 µg/mL)	81.7 (≈ 25 µg/mL)	81.7 (≈ 25 µg/mL)	81.7 (≈ 25 µg/mL)	81.7 (≈ 25 µg/mL)	163 (≈ 50.1 µg/mL)
C=C1CC[C@]2(C)CC[C@]3(C)[C@H](CC[C@@H]4[C@@]5(C)CC[C@H](O)C(C)(C)[C@@H]5CC[C@]43C)[C@@H]2[C@@H]1C	117 (≈ 50.1 µg/mL)	14.7 (≈ 6.27 µg/mL)	117 (≈ 50.1 µg/mL)	117 (≈ 50.1 µg/mL)	117 (≈ 50.1 µg/mL)	29.3 (≈ 12.5 µg/mL)	29.3 (≈ 12.5 µg/mL)	58.7 (≈ 25 µg/mL)	58.7 (≈ 25 µg/mL)	117 (≈ 50.1 µg/mL)	117 (≈ 50.1 µg/mL)
C=C1C(=O)OCC1C/C=C(\C)CC(=O)C=C(C)C (stereo not drawn) [ANTHECOTULIDE]	202 (≈ 50.2 µg/mL)	51 (≈ 12.7 µg/mL)	202 (≈ 50.2 µg/mL)	101 (≈ 25.1 µg/mL)	202 (≈ 50.2 µg/mL)	101 (≈ 25.1 µg/mL)	101 (≈ 25.1 µg/mL)	51 (≈ 12.7 µg/mL)	101 (≈ 25.1 µg/mL)	101 (≈ 25.1 µg/mL)	202 (≈ 50.2 µg/mL)
c1ccc(-c2ccc(C(c3ccccc3)n3ccnc3)cc2)cc1 (stereo not drawn) [BIFONAZOLE]	–	–	–	–	–	–	–	–	–	644 (≈ 200 µg/mL)	–
COC(=O)c1ccc(O)c(OC)c1 [METHYL VANILLATE]	275 (≈ 50 µg/mL)	137 (≈ 25 µg/mL)	275 (≈ 50 µg/mL)	275 (≈ 50 µg/mL)	–	137 (≈ 25 µg/mL)	275 (≈ 50 µg/mL)	137 (≈ 25 µg/mL)	137 (≈ 25 µg/mL)	275 (≈ 50 µg/mL)	–
CN[C@@H]1[C@H](O[C@H]2[C@H](O[C@H]3[C@H](O)[C@@H](O)[C@H](N=C(N)N)[C@@H](O)[C@@H]3N=C(N)N)O[C@@H](C)[C@]2(O)C=O)O[C@@H](CO)[C@H](O)[C@H]1O [STREPTOMYCIN]	137 (≈ 79.8 µg/mL)	34.3 (≈ 19.9 µg/mL)	137 (≈ 79.8 µg/mL)	68.6 (≈ 39.9 µg/mL)	–	34.3 (≈ 19.9 µg/mL)	68.6 (≈ 39.9 µg/mL)	34.3 (≈ 19.9 µg/mL)	34.3 (≈ 19.9 µg/mL)	–	137 (≈ 79.8 µg/mL)
